ChEMBL document CHEMBL3407346, “Design, synthesis, and biological evaluation of sulfonyl acrylonitriles as novel inhibitors of cancer metastasis and spread” (J Med Chem, 2015)
The source made the active and inactive calls. The calls are words filed in the database; no cut-off is given here.

Experiments:
[1] = Cytotoxicity against human SU86 cells co-cultured with human mesothelial cells at 10 uM after 4 hrs by firefly luciferase assay relative to control; type: functional
How it was run: (§1)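 Co-culture of luciferase-transduced cancer cells (puromycin/G418-selected retroviral pLuc) with confluent human mesothelial monolayers. Suspended cancer cells plus 10 µM compound (final) or DMSO were overlaid for 4 h. Non-adherent cells were washed off and surviving adherent cells quantified by firefly luciferase luminescence. Efficacy = treated/DMSO luminescence ratio; mean±SEM, n=3.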

[2] = Cytotoxicity against human BxPC3 cells co-cultured with human mesothelial cells at 10 uM after 4 hrs by firefly luciferase assay relative to control; type: functional, BXPC-3; how it was run: as §1
A2780 [3] = experiment: Cytotoxicity against human A2780 cells co-cultured with human mesothelial cells at 10 uM after 4 hrs by firefly luciferase assay relative to control; type: functional; how it was run: as §1
[4] = Cytotoxicity against human SKOV3 cells co-cultured with human mesothelial cells at 10 uM after 4 hrs by firefly luciferase assay relative to control; type: functional, SK-OV-3; how it was run: as §1
A2780 [5] = experiment: Induction of apoptosis in human A2780 cells assessed as increased cellular levels of cleaved PARP at 5 uM after 4 hrs by immunoblot analysis; type: functional, cell-based
How it was run: (§2)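 A2780 cells were suspended and allowed to adhere for 4 h with DMSO or test compound (5 µM in DMSO). Cells were collected and lysed, lysates normalised for total protein, and cleaved PARP and cleaved caspase 3 detected by immunoblot with actin as loading control. A sulfide analog served as negative control.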

A2780 [6] = experiment: Induction of apoptosis in human A2780 cells assessed as increased cellular levels of cleaved caspase 3 at 5 uM after 4 hrs by immunoblot analysis; type: functional, cell-based; how it was run: as §2
[7] = Glutathione reactivity assessed as reduction in detectable GSH level by Ellman's reagent-based assay
How it was run: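 Glutathione was measured with a commercial kit per the manufacturer's instructions, with TNB production rate proportional to GSH. Cell-free GSH was tested with compounds, and HT-29 luciferase cell lysates were assayed after compound exposure.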

HT-29 = experiment: Reduction of cellular GSH level in human HT-29 cells incubated for 30 mins followed by co-culturing with human mesothelial cells measured after 5 hrs by […]; type: functional, cell-based
[8] = Cytotoxicity against human SU86 cells co-cultured with human mesothelial cells after 4 hrs by firefly luciferase assay relative to control; type: functional, cell-based
How it was run: (§3)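 Luciferase-expressing cancer cells in suspension were treated with a series of compound concentrations or DMSO, overlaid on confluent human mesothelial monolayers for 4 h, and washed to remove non-adherent cells. Surviving adherent cells were read by luciferase luminescence relative to vehicle, and EC50 was derived from the concentration series.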

[9] = Cytotoxicity against human BxPC3 cells co-cultured with human mesothelial cells after 4 hrs by firefly luciferase assay relative to control; type: functional, cell-based; settings: BXPC-3, 4 h; how it was run: as §3
A2780 [10] = experiment: Cytotoxicity against human A2780 cells co-cultured with human mesothelial cells after 4 hrs by firefly luciferase assay relative to control; type: functional, cell-based; settings: A2780, 4 h; how it was run: as §3
[11] = Cytotoxicity against human SKOV3 cells co-cultured with human mesothelial cells after 4 hrs by firefly luciferase assay relative to control; type: functional, cell-based; settings: SK-OV-3, 4 h; how it was run: as §3

Row | SMILES | Ratio [1] | Ratio [2] | Ratio (A2780 [3]) | Ratio [4] | other results
1 | CC(C)(C(=O)N1CCCCC1)c1ccc(S(=O)(=O)/C=C/C#N)cc1 | 0.51 | 0.25 | 0.08 | 0.51 | 
2 | CC(C)(C)c1ccc(S/C=C/C#N)cc1 |  |  |  |  | Activity (A2780 [5]): inactive; Activity (A2780 [6]): inactive
3 | CC(C)(C(=O)N[C@H]1CCCCNC1=O)c1ccc(S(=O)(=O)/C=C/C#N)cc1 | 0.97 | 0.82 | 0.84 | 0.85 | 
4 | CC(C)(c1ccc(S(=O)(=O)/C=C/C#N)cc1)c1nnc(Nc2ccccc2)o1 | 0.62 | 0.39 | 0.22 | 0.65 | 
5 | N#C/C=C/S(=O)(=O)c1ccc(C2(C(=O)Nc3ccccc3)CCC2)cc1 | 0.35 | 0.12 | 0.17 | 0.39 | 
6 | CN(Cc1ccc(F)cc1)C(=O)C(C)(C)c1ccc(S(=O)(=O)/C=C/C#N)cc1 | 0.23 | 0.11 | 0.02 | 0.22 | 
7 | CN(Cc1ccccc1)C(=O)C(C)(C)c1ccc(S(=O)(=O)/C=C/C#N)cc1 | 0.24 | 0.12 | 0.06 | 0.5 | Activity [7]: Active; Activity (HT-29): Active
8 | COc1ccccc1CNC(=O)C(C)(C)c1ccc(S(=O)(=O)/C=C/C#N)cc1 | 0.21 | 0.07 | 0.01 | 0.27 | 
9 | CC(C)(c1ccc(S(=O)(=O)/C=C/C#N)cc1)c1nc2ccccc2[nH]1 | 1.04 | 1.01 | 1.07 | 1.1 | 
10 | C=CS(=O)(=O)c1ccc(C(C)(C)C)cc1 |  |  |  |  | Activity [7]: inactive; Activity (HT-29): inactive
11 | N#C/C=C/S(=O)(=O)c1ccc(C2(C(=O)NC3CCCCC3)CCOCC2)cc1 | 1 | 0.67 | 1.12 | 0.88 | 
12 | CC(C)(C(=O)NCc1ccccc1F)c1ccc(S(=O)(=O)/C=C/C#N)cc1 | 0.2 | 0.15 | 0.03 | 0.3 | 
13 | COc1cccc(NC(=O)COc2ccc(S(=O)(=O)/C=C/C#N)cc2C(C)(C)C)c1 | 0.37 | 0.17 | 0.03 | 0.29 | 
14 | C[C@H](NC(=O)C(C)(C)c1ccc(S(=O)(=O)/C=C/C#N)cc1)c1ccccc1 | 0.32 | 0.27 | 0.13 | 0.67 | 
15 | CC(C)(C(=O)NC1CCCCC1)c1ccc(S(=O)(=O)/C=C/C#N)cn1 | 0.61 | 0.16 | 0.16 | 0.58 | 
16 | CC(C)(c1ccc(S(=O)(=O)/C=C/C#N)cc1)c1nnc(C2CCCCC2)o1 | 0.27 | 0.13 | 0.02 | 0.28 | 
17 | N#C/C=C/S(=O)(=O)c1ccc(C2(C(=O)NC3CCCCC3)CC2)cc1 | 0.34 | 0.28 | 0.09 | 0.23 | 
18 | CC(C)(C)c1cc(S(=O)(=O)/C=C/C#N)ccc1OCC(=O)NCc1ccc(F)cc1 | 0.28 | 0.1 | 0.02 | 0.23 | 
19 | CC(C)(C(=O)NCc1cccc(F)c1)c1ccc(S(=O)(=O)/C=C/C#N)cc1 | 0.24 | 0.17 | 0.05 | 0.3 | 
20 | CC(C)(C(=O)NCc1ccc(S(C)(=O)=O)cc1)c1ccc(S(=O)(=O)/C=C/C#N)cc1 | 1.09 | 0.99 | 0.95 | 0.78 | 
21 | CC(C)(C(=O)NCc1ccc(S(N)(=O)=O)cc1)c1ccc(S(=O)(=O)/C=C/C#N)cc1 | 1.11 | 1 | 1 | 0.96 | 

Row | SMILES | Ratio [1] | Ratio [2] | Ratio (A2780 [3]) | Ratio [4] | other results
22 | Cc1ccc2oc(COc3ccc(S(=O)(=O)/C=C/C#N)cc3C(C)(C)C)nc2c1 | 0.56 | 0.24 | 0.09 | 0.36 | 
23 | N#C/C=C/S(=O)(=O)c1ccc(C2(C(=O)Nc3ccccc3)CCOCC2)cc1 | 0.92 | 0.85 | 0.87 | 0.97 | 
24 | CC(C)(C)c1cc(S(=O)(=O)/C=C/C#N)ccc1OCC(=O)O | 0.97 | 0.81 | 1.05 | 0.92 | 
25 | CCNc1nnc(C(C)(C)c2ccc(S(=O)(=O)/C=C/C#N)cc2)o1 | 0.96 | 1.02 | 0.86 | 1.12 | 
26 | N#C/C=C/S(=O)(=O)c1ccc(C2(C(=O)NCc3ccc(Cl)cc3)CCC2)cc1 | 0.36 | 0.21 | 0.13 | 0.3 | 
27 | CC(C)(C(=O)NCc1ccc(F)cc1)c1ccc(S(=O)(=O)/C=C/C#N)cc1 | 0.18 | 0.23 | 0.11 | 0.6 | Activity [7]: Active; Activity (HT-29): Active
28 | CC(C)(C(=O)Nc1ccccc1)c1ccc(S(=O)(=O)/C=C/C#N)cc1 | 0.52 | 0.22 | 0.17 | 0.55 | 
29 | N#C/C=C/S(=O)(=O)c1ccc(C2(C(=O)NCc3ccc(Cl)cc3)CCOCC2)cc1 | 0.66 | 0.3 | 0.46 | 0.71 | 
30 | COc1cccc(CNC(=O)C(C)(C)c2ccc(S(=O)(=O)/C=C/C#N)cc2)c1 | 0.3 | 0.09 | 0.03 | 0.25 | 
31 | Cc1ccc(O)c(NC(=O)COc2ccc(S(=O)(=O)/C=C/C#N)cc2C(C)(C)C)c1 | 0.38 | 0.1 | 0.05 | 0.24 | EC50 [8]: 8 µM; EC50 [9]: 3.8 µM; EC50 (A2780 [10]): 2.4 µM; EC50 [11]: 6.6 µM
32 | CC(C)(C)c1ccc2cc(S(=O)(=O)/C=C/C#N)ccc2n1 | 0.45 | 0.22 | 0.04 | 0.35 | 
33 | C[C@@H](NC(=O)C(C)(C)c1ccc(S(=O)(=O)/C=C/C#N)cc1)c1ccccc1 | 0.21 | 0.21 | 0.1 | 0.64 | 
34 | CC(C)(C(=O)NCc1ccc(-n2cccn2)cc1)c1ccc(S(=O)(=O)/C=C/C#N)cc1 | 0.49 | 0.48 | 0.34 | 0.84 | 
35 | N#C/C=C/S(=O)(=O)c1ccc(C2(C(=O)NCc3ccc(F)cc3)CC2)cc1 | 0.64 | 0.34 | 0.06 | 0.43 | 
36 | C/C=C/S(=O)(=O)c1ccc(C(C)(C)C)cc1 |  |  |  |  | Activity [7]: inactive; Activity (HT-29): inactive
37 | Cc1cnc(C(C)(C)c2ccc(S(=O)(=O)/C=C/C#N)cc2)o1 | 0.37 | 0.09 | 0.03 | 0.26 | 
38 | CC(C)(C)c1cccc(S(=O)(=O)/C=C/C#N)c1 | 0.13 | 0.08 | 0.1 | 0.35 | 
39 | CC(C)(C(=O)NCC#Cc1ccccc1)c1ccc(S(=O)(=O)/C=C/C#N)cc1 | 0.5 | 0.14 | 0.07 | 0.4 | 
40 | CC(C)(C(=O)NCC(F)F)c1ccc(S(=O)(=O)/C=C/C#N)cc1 | 0.81 | 0.82 | 0.86 | 1.13 | 
41 | COCCOCc1ccc(NC(=O)C(C)(C)c2ccc(S(=O)(=O)/C=C/C#N)cc2)cc1 | 0.66 | 0.4 | 0.26 | 0.6 | 
42 | CC(C)(C(=O)NCCc1ccccc1)c1ccc(S(=O)(=O)/C=C/C#N)cc1 | 0.29 | 0.15 | 0.1 | 0.56 | 
